Columns and labels:
MCF7 [1] = assay: Cytotoxicity against human MCF7 cells assessed as reduction in cell viability after 48 hrs by MTS assay; type: functional, cell-based; conditions: MCF7, 48 h
In short: (§1)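 Cells (5 × 10^3 per well) were plated 12 h before treatment, then exposed continuously to compound for 48 h. MTS was added, with 1–4 h incubation at 37 °C and OD read at 490 nm. IC50 is the concentration cutting OD by 50% versus untreated cells, taken from dose–response curves. Values are the mean of three independent determinations.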

[2] = Cytotoxicity against human SMMC-7221 cells assessed as reduction in cell viability after 48 hrs by MTS assay; type: functional, cell-based; conditions: SMMC-7221, 48 h; in short: as §1
A549 = assay: Cytotoxicity against human A549 cells assessed as reduction in cell viability after 48 hrs by MTS assay; type: functional, cell-based; conditions: A549, 48 h; in short: as §1
SW480 = assay: Cytotoxicity against human SW480 cells assessed as reduction in cell viability after 48 hrs by MTS assay; type: functional, cell-based; conditions: SW480, 48 h; in short: as §1
MCF7 [3] = assay: Potency index, ratio of cisplatin IC50 to compound IC50 for cytotoxicity against human MCF7 cells by MTS assay; type: functional

| SMILES | IC50 (MCF7 [1]) | IC50 [2] | IC50 (A549) | IC50 (SW480) | Ratio IC50 (MCF7 [3]) |
| --- | --- | --- | --- | --- | --- |
| COc1ccc(C(=O)C[n+]2c(C)n(CCCN3C[C@@H]4Cc5ccccc5[C@@H]4c4cccc(OC)c43)c3ccccc32)cc1 | 400 nM | 1320 nM | 3650 nM | 1270 nM |  |
| COc1ccc(C(=O)C[n+]2cn(CCCN3C[C@@H]4Cc5ccc(Br)cc5[C@@H]4c4cccc(OC)c43)c3cc(C)c(C)cc32)cc1.[Br-] | 350 nM | 890 nM | 1530 nM | 1400 nM | 56 |
| COc1ccc(C(=O)C[n+]2c(C)n(CCCN3C[C@@H]4Cc5ccc(Br)cc5[C@@H]4c4cccc(OC)c43)c3ccccc32)cc1 | 1010 nM | 930 nM | 1220 nM | 1240 nM |  |
| COc1cc2c(cc1OC)[C@@H]1c3cccc(OC)c3N(CCCn3c[n+](Cc4ccc5ccccc5c4)c4cc(C)c(C)cc43)C[C@@H]1C2 | 1490 nM | 1820 nM | 5830 nM | 1620 nM |  |
| COc1cccc2c1N(C(=O)CCn1cnc3cc(C)c(C)cc31)C[C@@H]1Cc3ccccc3[C@H]21 | > 20000 nM | > 20000 nM | > 20000 nM | > 20000 nM |  |
